Results as given in ChEMBL document CHEMBL1649097, “Kinase inhibition by deoxy analogues of the resorcylic lactone L-783277” (ACS Med Chem Lett, 2011).

Tests used:
[1] = target: Non-receptor tyrosine-protein kinase TYK2 (Homo sapiens, UniProt P29597); test: Inhibition of TYK2 by TR-FRET based LanthaScreen assay
Method in brief: (§1)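 LanthaScreen TR-FRET kinase format, run per the group's earlier protocol. IC50 from two independent experiments; for some compounds, PDGFRα and VEGFR2 values are means ± SD of three independent runs. The FGFR3 used was the K651E mutant.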

[2] = target: ALK tyrosine kinase receptor (Homo sapiens, UniProt Q9UM73); test: Inhibition of ALK by TR-FRET based LanthaScreen assay
Method in brief: (§2)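 TR-FRET LanthaScreen kinase assay with phosphorylation of a substrate; FGFR3 used as the K651E mutant. IC50 derived from two independent experiments; for some compounds, ALK and cKIT values are averages ± SDs of three independent experiments.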

[3] = target: Mitogen-activated protein kinase 1 (Homo sapiens, UniProt P28482); test: Inhibition of ERK2 by Caliper mobility shift assay
Method in brief: (§3)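 Caliper mobility shift kinase assay with phosphorylation of a substrate; IC50 derived from two independent experiments.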

[4] = target: T1, Vascular endothelial growth factor receptor 2 (Homo sapiens, UniProt P35968); test: Inhibition of VEGFR2 by TR-FRET based LanthaScreen assay; method in brief: as §1
T1 sequence (P35968 whole entry): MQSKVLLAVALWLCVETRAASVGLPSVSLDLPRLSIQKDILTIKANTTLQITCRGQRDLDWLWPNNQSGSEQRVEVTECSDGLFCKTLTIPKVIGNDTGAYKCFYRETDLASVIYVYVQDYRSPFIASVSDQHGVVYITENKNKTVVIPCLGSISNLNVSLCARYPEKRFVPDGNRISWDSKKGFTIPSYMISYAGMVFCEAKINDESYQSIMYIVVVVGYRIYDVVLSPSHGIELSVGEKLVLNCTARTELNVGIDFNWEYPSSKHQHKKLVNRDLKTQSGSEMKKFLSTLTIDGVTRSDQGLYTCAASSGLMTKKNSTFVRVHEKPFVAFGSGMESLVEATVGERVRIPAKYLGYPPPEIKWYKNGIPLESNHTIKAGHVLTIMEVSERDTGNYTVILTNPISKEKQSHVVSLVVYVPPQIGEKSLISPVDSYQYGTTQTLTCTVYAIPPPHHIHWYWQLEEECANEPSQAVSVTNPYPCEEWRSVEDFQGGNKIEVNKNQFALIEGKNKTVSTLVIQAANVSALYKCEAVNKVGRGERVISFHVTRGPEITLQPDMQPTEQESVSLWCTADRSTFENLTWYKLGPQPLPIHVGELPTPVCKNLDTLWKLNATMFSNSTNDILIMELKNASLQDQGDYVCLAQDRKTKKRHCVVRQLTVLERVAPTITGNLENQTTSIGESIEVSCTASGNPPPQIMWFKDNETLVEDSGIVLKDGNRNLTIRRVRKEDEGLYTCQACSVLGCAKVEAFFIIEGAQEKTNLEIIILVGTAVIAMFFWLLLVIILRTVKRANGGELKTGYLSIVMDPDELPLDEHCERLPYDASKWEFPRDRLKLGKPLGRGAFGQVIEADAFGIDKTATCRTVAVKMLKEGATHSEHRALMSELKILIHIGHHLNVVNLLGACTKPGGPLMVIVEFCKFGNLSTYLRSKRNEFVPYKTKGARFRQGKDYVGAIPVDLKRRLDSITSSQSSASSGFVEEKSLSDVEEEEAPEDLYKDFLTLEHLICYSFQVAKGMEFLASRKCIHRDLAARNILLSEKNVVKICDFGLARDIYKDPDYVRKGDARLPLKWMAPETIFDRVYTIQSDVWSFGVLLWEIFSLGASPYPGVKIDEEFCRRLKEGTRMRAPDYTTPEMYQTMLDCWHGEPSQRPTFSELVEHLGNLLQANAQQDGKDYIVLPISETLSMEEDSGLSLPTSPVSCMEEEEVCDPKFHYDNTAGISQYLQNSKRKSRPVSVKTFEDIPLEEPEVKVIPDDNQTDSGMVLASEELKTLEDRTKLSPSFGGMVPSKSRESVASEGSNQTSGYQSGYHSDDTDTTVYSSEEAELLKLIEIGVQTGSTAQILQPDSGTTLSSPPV

Ephrin type-B receptor 4 = target: T2, Ephrin type-B receptor 4 (Homo sapiens, UniProt P54760); test: Inhibition of EPHB4 by TR-FRET based LanthaScreen assay; method in brief: as §1
T2 sequence (P54760 whole entry): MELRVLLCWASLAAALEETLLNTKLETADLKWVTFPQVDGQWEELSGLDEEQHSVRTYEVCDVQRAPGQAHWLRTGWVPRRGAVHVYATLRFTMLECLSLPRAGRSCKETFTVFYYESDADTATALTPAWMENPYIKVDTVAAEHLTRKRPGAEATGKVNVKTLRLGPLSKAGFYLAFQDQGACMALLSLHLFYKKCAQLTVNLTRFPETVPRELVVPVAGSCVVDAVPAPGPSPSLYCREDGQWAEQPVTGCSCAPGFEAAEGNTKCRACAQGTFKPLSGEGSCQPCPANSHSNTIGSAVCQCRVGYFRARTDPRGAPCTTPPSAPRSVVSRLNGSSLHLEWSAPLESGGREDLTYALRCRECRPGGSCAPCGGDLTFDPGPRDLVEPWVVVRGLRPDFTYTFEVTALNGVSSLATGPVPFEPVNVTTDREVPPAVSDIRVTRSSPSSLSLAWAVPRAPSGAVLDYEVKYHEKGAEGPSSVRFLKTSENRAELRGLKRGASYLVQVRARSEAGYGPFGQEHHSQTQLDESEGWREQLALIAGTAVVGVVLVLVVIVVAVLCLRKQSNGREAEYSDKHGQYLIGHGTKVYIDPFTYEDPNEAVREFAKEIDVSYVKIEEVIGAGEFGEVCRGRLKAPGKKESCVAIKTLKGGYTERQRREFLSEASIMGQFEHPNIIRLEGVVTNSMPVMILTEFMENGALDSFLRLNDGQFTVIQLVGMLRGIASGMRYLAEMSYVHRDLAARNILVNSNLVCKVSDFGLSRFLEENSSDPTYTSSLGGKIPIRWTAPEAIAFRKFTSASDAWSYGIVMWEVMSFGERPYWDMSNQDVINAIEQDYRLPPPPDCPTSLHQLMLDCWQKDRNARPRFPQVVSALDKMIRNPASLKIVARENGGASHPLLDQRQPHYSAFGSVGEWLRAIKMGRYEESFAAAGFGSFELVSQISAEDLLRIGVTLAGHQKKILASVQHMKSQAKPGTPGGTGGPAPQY

[5] = target: Platelet-derived growth factor receptor alpha (Homo sapiens, UniProt P16234, V561D); test: Inhibition of PDGFRalpha V561D mutant by TR-FRET based LanthaScreen assay; method in brief: as §1
Sequence of Platelet-derived growth factor receptor alpha (P16234 24-1089 V561D limits assumed): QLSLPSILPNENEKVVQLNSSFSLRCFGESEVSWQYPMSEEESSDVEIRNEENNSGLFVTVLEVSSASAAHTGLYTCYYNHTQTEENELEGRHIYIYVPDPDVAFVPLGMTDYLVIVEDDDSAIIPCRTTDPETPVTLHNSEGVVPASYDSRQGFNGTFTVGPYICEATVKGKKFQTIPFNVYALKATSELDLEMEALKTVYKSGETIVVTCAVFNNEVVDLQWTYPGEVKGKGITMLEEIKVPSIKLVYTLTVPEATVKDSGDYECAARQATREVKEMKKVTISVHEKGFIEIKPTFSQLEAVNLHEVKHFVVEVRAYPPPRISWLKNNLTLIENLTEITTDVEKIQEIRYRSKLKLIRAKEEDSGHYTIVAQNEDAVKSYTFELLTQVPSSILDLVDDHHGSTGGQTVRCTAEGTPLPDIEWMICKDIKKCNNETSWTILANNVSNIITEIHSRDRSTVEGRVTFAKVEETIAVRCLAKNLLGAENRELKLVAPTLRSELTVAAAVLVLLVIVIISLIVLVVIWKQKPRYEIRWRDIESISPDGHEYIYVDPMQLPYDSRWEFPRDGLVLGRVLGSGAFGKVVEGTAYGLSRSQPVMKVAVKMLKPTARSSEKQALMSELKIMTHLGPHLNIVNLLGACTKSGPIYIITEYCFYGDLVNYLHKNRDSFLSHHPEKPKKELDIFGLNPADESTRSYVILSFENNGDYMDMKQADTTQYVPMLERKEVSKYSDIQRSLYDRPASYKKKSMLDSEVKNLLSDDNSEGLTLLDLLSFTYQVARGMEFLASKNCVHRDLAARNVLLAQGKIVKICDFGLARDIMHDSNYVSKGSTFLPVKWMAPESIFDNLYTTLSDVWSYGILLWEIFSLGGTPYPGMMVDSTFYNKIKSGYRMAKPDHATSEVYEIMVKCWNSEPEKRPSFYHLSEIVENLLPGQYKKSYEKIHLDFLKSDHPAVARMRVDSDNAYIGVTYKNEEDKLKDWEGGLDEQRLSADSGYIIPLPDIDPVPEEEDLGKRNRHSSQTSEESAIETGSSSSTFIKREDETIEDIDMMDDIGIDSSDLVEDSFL

[6] = target: Proto-oncogene tyrosine-protein kinase receptor Ret (Homo sapiens, UniProt P07949); test: Inhibition of RET by TR-FRET based LanthaScreen assay; method in brief: as §1
[7] = target: Tyrosine-protein kinase Lck (Homo sapiens, UniProt P06239); test: Inhibition of LCK by TR-FRET based LanthaScreen assay
Sequence of Tyrosine-protein kinase Lck (P06239 whole entry): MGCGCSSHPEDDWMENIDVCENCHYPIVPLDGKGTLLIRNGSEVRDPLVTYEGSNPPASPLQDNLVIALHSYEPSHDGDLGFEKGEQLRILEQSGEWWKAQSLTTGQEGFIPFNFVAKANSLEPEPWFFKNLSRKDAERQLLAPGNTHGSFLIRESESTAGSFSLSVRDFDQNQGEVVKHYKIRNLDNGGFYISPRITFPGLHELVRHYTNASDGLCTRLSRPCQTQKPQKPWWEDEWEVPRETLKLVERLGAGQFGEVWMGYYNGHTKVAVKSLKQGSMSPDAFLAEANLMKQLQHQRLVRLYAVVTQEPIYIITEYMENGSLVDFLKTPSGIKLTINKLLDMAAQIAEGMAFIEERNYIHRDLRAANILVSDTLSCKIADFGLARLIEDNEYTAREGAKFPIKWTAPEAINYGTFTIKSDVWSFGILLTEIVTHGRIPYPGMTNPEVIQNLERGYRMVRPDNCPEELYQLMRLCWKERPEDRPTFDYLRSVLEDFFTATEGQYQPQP

[8] = target: Mast/stem cell growth factor receptor Kit (Homo sapiens, UniProt P10721); test: Inhibition of cKIT by TR-FRET based LanthaScreen assay; method in brief: as §2
Sequence of Mast/stem cell growth factor receptor Kit (P10721 whole entry): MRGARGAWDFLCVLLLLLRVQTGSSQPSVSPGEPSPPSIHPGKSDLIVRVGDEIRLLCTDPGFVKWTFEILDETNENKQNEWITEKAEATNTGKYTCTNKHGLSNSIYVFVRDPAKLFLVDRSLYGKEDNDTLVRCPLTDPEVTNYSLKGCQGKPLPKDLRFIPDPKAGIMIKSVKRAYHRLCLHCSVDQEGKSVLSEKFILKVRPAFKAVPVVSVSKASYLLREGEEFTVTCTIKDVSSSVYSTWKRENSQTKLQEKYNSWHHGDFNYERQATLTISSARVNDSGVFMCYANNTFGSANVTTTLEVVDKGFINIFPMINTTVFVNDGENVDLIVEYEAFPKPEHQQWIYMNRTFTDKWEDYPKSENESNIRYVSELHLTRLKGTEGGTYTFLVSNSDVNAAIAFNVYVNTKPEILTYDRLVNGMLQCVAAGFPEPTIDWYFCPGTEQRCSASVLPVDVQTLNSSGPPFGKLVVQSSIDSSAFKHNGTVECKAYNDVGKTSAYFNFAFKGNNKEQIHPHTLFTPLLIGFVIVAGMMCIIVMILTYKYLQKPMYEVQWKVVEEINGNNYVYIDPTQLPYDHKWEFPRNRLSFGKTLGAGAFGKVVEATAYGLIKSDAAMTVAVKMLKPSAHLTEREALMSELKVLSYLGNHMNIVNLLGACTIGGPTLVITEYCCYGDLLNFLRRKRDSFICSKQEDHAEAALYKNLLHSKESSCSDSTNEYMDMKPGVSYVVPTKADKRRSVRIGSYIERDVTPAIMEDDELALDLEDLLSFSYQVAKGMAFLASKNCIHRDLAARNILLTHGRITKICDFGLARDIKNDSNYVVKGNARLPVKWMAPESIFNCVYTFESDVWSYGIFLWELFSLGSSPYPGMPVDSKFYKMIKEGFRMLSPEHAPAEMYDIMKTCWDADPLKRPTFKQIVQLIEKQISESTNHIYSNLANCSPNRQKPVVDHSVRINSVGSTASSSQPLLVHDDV

[9] = target: MAP kinase-interacting serine/threonine-protein kinase 2 (Homo sapiens, UniProt Q9HBH9); test: Inhibition of MNK2 by TR-FRET based LanthaScreen assay; method in brief: as §2
[10] = target: MAP kinase-activated protein kinase 5 (Homo sapiens, UniProt Q8IW41); test: Inhibition of MK5 by TR-FRET based LanthaScreen assay; method in brief: as §1
[11] = target: Dual specificity mitogen-activated protein kinase kinase 2 (Homo sapiens, UniProt P36507); test: Inhibition of MEK2 by TR-FRET based LanthaScreen assay; method in brief: as §1
[12] = target: Glycogen synthase kinase-3 beta (Homo sapiens, UniProt P49841); test: Inhibition of GSK3-beta by TR-FRET based LanthaScreen assay; method in brief: as §1
[13] = target: Rho-associated protein kinase 2 (Homo sapiens, UniProt O75116); test: Inhibition of ROCK2 by Caliper mobility shift assay
Method in brief: (§4)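 Caliper microfluidic mobility shift readout of substrate phosphorylation, run per the group's earlier kinase protocol. IC50 taken from two independent experiments.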

[14] = target: Tyrosine-protein kinase BTK (Homo sapiens, UniProt Q06187); test: Inhibition of BTK by TR-FRET based LanthaScreen assay
Ephrin type-A receptor 4 = Ephrin type-A receptor 4 (Homo sapiens, UniProt P54764); test: Inhibition of EPHA4 by TR-FRET based LanthaScreen assay; method in brief: as §1
[15] = target: Hepatocyte growth factor receptor (Homo sapiens, UniProt P08581); test: Inhibition of HGFR by TR-FRET based LanthaScreen assay; method in brief: as §1
Aurora kinase A = Aurora kinase A (Homo sapiens, UniProt O14965); test: Inhibition of Aurora A kinase by Caliper mobility shift assay; method in brief: as §4
[16] = target: Cyclin-dependent kinase 2 (Homo sapiens, UniProt P24941); test: Inhibition of CDK2A by Caliper mobility shift assay; method in brief: as §4
Insulin receptor = Insulin receptor (Homo sapiens, UniProt P06213); test: Inhibition of INSR by TR-FRET based LanthaScreen assay; method in brief: as §1
[17] = target: T1, Vascular endothelial growth factor receptor 2; test: Inhibition of VEGFR2 autophosphorylation by cell based assay
[18] = target: Tyrosine-protein kinase JAK1 (Homo sapiens, UniProt P23458); test: Inhibition of JAK1 by TR-FRET based LanthaScreen assay
[19] = target: Tyrosine-protein kinase ABL1 (Homo sapiens, UniProt P00519, T315I); test: Inhibition of cABL T315I mutant by Caliper mobility shift assay; method in brief: as §4
[20] = Inhibition of COT1 by Caliper mobility shift assay; method in brief: as §3
[21] = target: Tyrosine-protein kinase JAK2 (Homo sapiens, UniProt O60674); test: Inhibition of JAK2 by TR-FRET based LanthaScreen assay
[22] = target: cAMP-dependent protein kinase catalytic subunit alpha (Homo sapiens, UniProt P17612); test: Inhibition of PKAalpha by TR-FRET LanthaScreen assay
[23] = target: Receptor tyrosine-protein kinase erbB-2 (Homo sapiens, UniProt P04626); test: Inhibition of HER2 by TR-FRET based LanthaScreen assay; method in brief: as §1
[24] = target: Fibroblast growth factor receptor 3 (Homo sapiens, UniProt P22607); test: Inhibition of FGFR3 by TR-FRET based LanthaScreen assay; method in brief: as §1
[25] = Chemical stability in HEPES buffer assessed as compound isomerization at pH 7.0 to 7.5 for 24 hrs at 37 degC; format: physicochemical; conditions: read-out: Activity
Method in brief: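 Compound incubated in HEPES buffer at pH 7.0−7.5 for 24 h at 37 °C; read-out is the percentage isomerization to the C7′-C8′ E isomer.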

[26] = target: Serine/threonine-protein kinase N1 (Homo sapiens, UniProt Q16512); test: Inhibition of PKN1 by Caliper mobility shift assay; method in brief: as §4
[27] = Inhibition of PKAtau by TR-FRET based LanthaScreen assay; method in brief: as §2
[28] = target: Mitogen-activated protein kinase 14 (Homo sapiens, UniProt Q16539); test: Inhibition of p38alpha by Caliper mobility shift assay; method in brief: as §4
[29] = target: Tyrosine-protein kinase receptor UFO (Homo sapiens, UniProt P30530); test: Inhibition of Axl by TR-FRET based LanthaScreen assay; method in brief: as §1
[30] = target: Insulin-like growth factor 1 receptor (Homo sapiens, UniProt P08069); test: Inhibition of IGF1R by TR-FRET based LanthaScreen assay; method in brief: as §1
[31] = target: Tyrosine-protein kinase JAK3 (Homo sapiens, UniProt P52333); test: Inhibition of JAK3 by Caliper mobility shift assay; method in brief: as §4
[32] = Inhibition of CDK4D1 by Caliper mobility shift assay; method in brief: as §3
[33] = target: Serine/threonine-protein kinase N2 (Homo sapiens, UniProt Q16513); test: Inhibition of PKN2 by Caliper mobility shift assay; method in brief: as §4
[34] = target: Tyrosine-protein kinase ZAP-70 (Homo sapiens, UniProt P43403); test: Inhibition of ZAP70 by TR-FRET based LanthaScreen assay; method in brief: as §1

Sequence of Non-receptor tyrosine-protein kinase TYK2 (P29597 whole entry): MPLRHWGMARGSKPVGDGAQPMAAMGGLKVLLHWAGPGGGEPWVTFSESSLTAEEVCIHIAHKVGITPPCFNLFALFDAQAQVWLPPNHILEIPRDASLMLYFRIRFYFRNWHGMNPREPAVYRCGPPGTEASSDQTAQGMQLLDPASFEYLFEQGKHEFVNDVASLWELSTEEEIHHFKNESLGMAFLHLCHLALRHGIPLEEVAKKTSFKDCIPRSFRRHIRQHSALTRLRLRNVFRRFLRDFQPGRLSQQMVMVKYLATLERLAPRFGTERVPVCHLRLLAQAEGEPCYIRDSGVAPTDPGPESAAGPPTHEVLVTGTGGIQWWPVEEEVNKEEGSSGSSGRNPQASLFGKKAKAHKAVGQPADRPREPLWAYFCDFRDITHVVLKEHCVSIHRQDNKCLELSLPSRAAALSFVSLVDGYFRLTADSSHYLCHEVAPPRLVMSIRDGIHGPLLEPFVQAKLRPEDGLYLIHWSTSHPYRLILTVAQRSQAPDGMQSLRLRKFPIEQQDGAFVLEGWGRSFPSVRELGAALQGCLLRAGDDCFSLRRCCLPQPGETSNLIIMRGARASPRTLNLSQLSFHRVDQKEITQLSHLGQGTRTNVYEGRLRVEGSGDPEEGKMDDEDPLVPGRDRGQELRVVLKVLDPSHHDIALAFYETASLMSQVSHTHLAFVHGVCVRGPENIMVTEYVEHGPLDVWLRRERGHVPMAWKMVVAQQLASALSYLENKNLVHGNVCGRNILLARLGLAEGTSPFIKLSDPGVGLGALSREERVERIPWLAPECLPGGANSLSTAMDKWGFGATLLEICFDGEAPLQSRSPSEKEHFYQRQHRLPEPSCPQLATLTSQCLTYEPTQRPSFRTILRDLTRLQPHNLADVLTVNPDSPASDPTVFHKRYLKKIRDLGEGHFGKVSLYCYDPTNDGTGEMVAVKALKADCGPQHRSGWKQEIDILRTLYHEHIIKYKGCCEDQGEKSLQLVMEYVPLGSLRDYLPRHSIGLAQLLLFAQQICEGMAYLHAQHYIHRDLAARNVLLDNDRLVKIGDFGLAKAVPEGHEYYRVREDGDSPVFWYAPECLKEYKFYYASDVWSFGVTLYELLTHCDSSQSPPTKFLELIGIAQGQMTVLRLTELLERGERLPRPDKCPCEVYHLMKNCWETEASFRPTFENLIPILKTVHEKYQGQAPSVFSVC

COc1cc(O)c2c(c1)CCC[C@H](O)CC(=O)/C=C/C[C@H](C)OC2=O
IC50 [1]: > 10 µM
IC50 [2]: > 10 µM
IC50 [3]: > 10 µM
IC50 [4]: 0.19 µM
IC50 (Ephrin type-B receptor 4): > 10 µM
IC50 [5]: 0.18 µM
IC50 [6]: > 10 µM
IC50 [7]: > 10 µM
IC50 [8]: 7.6 µM

COc1cc(O)c2c(c1)CCCCCC(=O)/C=C\C[C@H](C)OC2=O
IC50 [9]: > 10 µM
IC50 [1]: > 10 µM
IC50 [10]: > 10 µM
IC50 [11]: 6.84 µM
IC50 [2]: 3.5 µM
IC50 [3]: > 10 µM
IC50 [4]: 0.17 µM
IC50 (Ephrin type-B receptor 4): > 10 µM
IC50 [5]: 0.095 µM
IC50 [6]: > 10 µM
IC50 [7]: > 10 µM
IC50 [8]: > 10 µM

COc1cc(O)c2c(c1)CCC[C@H](O)[C@H](O)C(=O)/C=C\C[C@H](C)OC2=O
IC50 [12]: > 10 µM
IC50 [13]: > 10 µM
IC50 [14]: > 10 µM
IC50 (Ephrin type-A receptor 4): > 10 µM
IC50 [1]: 4.1 µM
IC50 [15]: > 10 µM
IC50 (Aurora kinase A): > 10 µM
IC50 [16]: > 10 µM
IC50 (Insulin receptor): > 10 µM
IC50 [10]: 0.64 µM
IC50 [11]: 0.015 µM
IC50 [17]: 0.057 µM
IC50 [2]: 0.763 µM
IC50 [3]: 0.95 µM
IC50 [18]: > 10 µM
IC50 [19]: > 10 µM
IC50 [20]: > 10 µM
IC50 [21]: > 10 µM
IC50 [22]: > 10 µM
IC50 [23]: > 10 µM
IC50 [24]: > 10 µM
IC50 [4]: 0.002 µM
degraded at 24 h [25]: < 1%
IC50 (Ephrin type-B receptor 4): > 10 µM
IC50 [26]: > 10 µM
IC50 [27]: > 10 µM
IC50 [5]: 0.00238 µM
IC50 [6]: > 10 µM
IC50 [28]: > 10 µM
IC50 [29]: > 10 µM
IC50 [30]: > 10 µM
IC50 [31]: > 10 µM
IC50 [7]: 6.2 µM
IC50 [8]: 0.303 µM
IC50 [32]: > 10 µM
IC50 [33]: > 10 µM
IC50 [34]: > 10 µM
